Data published in ChEMBL document CHEMBL1949640, “Discovery of substituted biphenyl oxazolidinone inhibitors of cholesteryl ester transfer protein” (ACS Med Chem Lett, 2011).

What was measured:
[1] = target: T1, Cholesteryl ester transfer protein (Homo sapiens, UniProt P11597); experiment: Inhibition of CETP-mediated BODIPY-labeled cholesteryl ester transfer after 45 mins by FRET analysis
T1 sequence (P11597 whole entry): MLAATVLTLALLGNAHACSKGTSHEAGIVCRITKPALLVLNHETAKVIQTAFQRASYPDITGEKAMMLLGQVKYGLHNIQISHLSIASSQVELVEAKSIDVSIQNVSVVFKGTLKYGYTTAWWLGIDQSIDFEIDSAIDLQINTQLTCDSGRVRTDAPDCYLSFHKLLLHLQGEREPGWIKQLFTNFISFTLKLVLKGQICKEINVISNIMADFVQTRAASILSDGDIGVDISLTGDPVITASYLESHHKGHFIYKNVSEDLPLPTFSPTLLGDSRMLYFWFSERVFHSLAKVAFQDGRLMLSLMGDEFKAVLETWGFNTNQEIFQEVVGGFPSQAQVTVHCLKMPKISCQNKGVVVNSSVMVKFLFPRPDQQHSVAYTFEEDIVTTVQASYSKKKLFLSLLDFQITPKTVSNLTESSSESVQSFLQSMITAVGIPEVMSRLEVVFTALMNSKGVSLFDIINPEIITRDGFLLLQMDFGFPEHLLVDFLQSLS
How it was run: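 Fluorescence transfer assay of cholesteryl ester transfer by CETP. IC50 taken from 10-point titrations, reported as the average of three or more titrations, the average of two, or a single titration.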

[2] = organism: Mus musculus; experiment: (§1) Clearance in mouse; type: ADME, organism-based; conditions: in vivo
[3] = Oral bioavailability in mouse; type: ADME, organism-based; conditions: in vivo
[4] = Volume of distribution in mouse; type: ADME, organism-based; conditions: in vivo
[5] = target: T2, Cholesteryl ester transfer protein (Homo sapiens) (UniProt P11597); experiment: Inhibition of CETP-mediated BODIPY-labeled cholesteryl ester transfer at 100 uM after 45 mins by FRET analysis
T2 sequence (whole entry): T1 sequence (P11597 whole entry)

[6] = as §1; type: ADME, organism-based; conditions: in vivo

With `COc1ccc(C(C)C)cc1-c1ccc(C(F)(F)F)cc1CN1C(=O)OCC1c1cc(C(F)(F)F)cc(C(F)(F)F)c1` (racemic) the IC50 [1] was 14.2 µM.

In the case of `COc1ccc(C(C)C)cc1-c1ccc(C(F)(F)F)cc1CN1CC(c2cc(C(F)(F)F)cc(C(F)(F)F)c2)OC1=O` (racemic), the IC50 [1] is reported as 0.133 µM.

`COc1ccc(C(C)C)cc1-c1ccc(C(F)(F)F)cc1CN1C[C@@H](c2cc(C(F)(F)F)cc(C(F)(F)F)c2)OC1=O` gave a clearance [2] of 1.9 L/h/kg, a bioavailability [3] of 4% and a Vd [4] of 3.4 L/kg.

`COc1ccc(C(C)C)cc1-c1ccc(C(F)(F)F)cc1CN1C[C@H](c2ccccc2)OC1=O` showed an IC50 [1] of 37.2 µM.

`COc1ccc(C(C)C)cc1-c1ccc(C(F)(F)F)cc1CN1C[C@@H](c2ccccc2)OC1=O` showed an IC50 [1] of 0.293 µM.

For `COC(=O)N(Cc1ccccc1)Cc1cc(C(F)(F)F)ccc1-c1cc(C(C)C)ccc1OC`, the IC50 [1] was 27.3 µM.

`COc1ccc(C(C)C)cc1-c1ccc(C(F)(F)F)cc1CN1C[C@H](c2cc(C(F)(F)F)cc(C(F)(F)F)c2)OC1=O` showed an inhibition [5] of less than 50%.

Work on `COC(=O)N(Cc1cc(C(F)(F)F)cc(C(F)(F)F)c1)Cc1cc(C(F)(F)F)ccc1-c1cc(C(C)C)ccc1OC` yielded a clearance [6] of 0.768 L/h/kg, a bioavailability [3] of 5% and a Vd [4] of 3.3 L/kg.
